# According to ChEMBL document CHEMBL4480375, “Synthesis and receptor binding of thiophene bioisosteres of potent GluN2B ligands with a benzo[7]annulene-scaffold” (Medchemcomm, 2019):
# How the values were obtained:
# [1] = target: T1, Sigma intracellular receptor 2 (Rattus norvegicus, UniProt Q5U3Y7); test: Displacement of [3H]di-o-tolylguanidine from sigma2 receptor in rat liver membranes measured after 120 mins by scintillation counting analysis; type: cell membranes
# T1 sequence (Q5U3Y7 whole entry): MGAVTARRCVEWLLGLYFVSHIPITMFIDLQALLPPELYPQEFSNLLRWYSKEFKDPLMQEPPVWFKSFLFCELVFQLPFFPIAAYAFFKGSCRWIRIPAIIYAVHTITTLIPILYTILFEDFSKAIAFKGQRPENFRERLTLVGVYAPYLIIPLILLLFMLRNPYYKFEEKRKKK
# [2] = target: Sigma non-opioid intracellular receptor 1 (Cavia porcellus, UniProt Q60492); test: Displacement of [3H]-(+)-pentazocine from sigma1 receptor in guinea pig brain cortex membranes measured after 120 mins by scintillation counting analysis; type: cell membranes
# Sequence of Sigma non-opioid intracellular receptor 1 (Q60492 whole entry): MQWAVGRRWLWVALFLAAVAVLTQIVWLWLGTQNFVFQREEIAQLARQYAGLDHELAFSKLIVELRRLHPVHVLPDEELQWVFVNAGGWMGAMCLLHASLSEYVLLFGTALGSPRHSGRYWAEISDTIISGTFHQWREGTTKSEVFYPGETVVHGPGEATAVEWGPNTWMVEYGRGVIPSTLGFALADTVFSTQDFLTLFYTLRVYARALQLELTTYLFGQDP
# [3] = target: Glutamate receptor ionotropic, NMDA 2B (Homo sapiens, UniProt Q05586+Q13224); test: Displacement of [3H]-ifenprodil from GluN2B (unknown origin) expressed in L(tk) cells by radio ligand binding assay; type: cell-based
# Sequence of Glutamate receptor ionotropic, NMDA 2B (Homo sapiens, UniProt Q05586+Q13224) (Q13224 whole entry, one chain of several): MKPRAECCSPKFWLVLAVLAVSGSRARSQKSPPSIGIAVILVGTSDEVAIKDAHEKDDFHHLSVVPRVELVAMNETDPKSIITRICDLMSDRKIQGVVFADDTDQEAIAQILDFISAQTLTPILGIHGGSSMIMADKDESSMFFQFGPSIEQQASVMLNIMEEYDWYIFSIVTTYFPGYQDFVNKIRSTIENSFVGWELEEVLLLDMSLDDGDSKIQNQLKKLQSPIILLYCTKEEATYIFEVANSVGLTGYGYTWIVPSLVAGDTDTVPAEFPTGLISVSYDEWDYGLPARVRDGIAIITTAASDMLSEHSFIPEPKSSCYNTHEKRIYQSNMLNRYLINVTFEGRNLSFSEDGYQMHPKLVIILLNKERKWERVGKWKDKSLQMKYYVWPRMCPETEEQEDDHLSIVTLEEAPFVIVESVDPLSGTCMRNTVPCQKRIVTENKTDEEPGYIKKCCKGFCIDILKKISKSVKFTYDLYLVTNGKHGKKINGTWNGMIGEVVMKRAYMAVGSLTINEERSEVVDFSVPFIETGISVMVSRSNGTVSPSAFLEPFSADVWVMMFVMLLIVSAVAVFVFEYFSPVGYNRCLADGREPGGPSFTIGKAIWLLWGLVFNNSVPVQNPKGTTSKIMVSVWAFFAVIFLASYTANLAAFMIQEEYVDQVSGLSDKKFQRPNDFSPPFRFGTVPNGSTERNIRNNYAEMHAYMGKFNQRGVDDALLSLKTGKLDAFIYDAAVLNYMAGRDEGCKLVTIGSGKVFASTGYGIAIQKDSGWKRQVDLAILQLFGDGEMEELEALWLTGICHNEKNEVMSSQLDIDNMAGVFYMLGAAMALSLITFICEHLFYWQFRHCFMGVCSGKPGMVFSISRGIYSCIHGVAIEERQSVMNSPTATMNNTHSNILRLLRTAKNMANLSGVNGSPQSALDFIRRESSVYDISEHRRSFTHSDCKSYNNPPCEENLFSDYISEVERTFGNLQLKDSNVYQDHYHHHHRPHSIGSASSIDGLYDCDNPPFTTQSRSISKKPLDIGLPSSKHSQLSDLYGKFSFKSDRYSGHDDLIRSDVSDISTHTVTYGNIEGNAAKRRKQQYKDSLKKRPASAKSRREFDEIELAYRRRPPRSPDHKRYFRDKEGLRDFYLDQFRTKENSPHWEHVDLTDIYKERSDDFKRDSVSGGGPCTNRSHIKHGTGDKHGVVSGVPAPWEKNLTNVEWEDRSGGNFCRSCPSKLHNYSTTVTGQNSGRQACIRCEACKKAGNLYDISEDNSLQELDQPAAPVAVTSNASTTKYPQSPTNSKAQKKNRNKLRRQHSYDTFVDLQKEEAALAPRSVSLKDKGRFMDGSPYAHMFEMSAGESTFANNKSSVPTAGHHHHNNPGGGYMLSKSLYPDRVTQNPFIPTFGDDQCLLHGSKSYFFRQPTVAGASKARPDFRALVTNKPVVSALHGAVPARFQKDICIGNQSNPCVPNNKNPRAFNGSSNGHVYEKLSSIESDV
# Summary of the method: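 Mouse L(tk-) cells stably carrying dexamethasone-inducible GluN1a/GluN2B (1:5) were induced for 24 h with 4 μM dexamethasone plus 4 μM ketamine, then sonicated to membranes (about 20 μg protein). […] Filtration and scintillation counting, in duplicate. Ki by Cheng–Prusoff (Kd 7.6 nM), mean ± SEM of n=3.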
# [4] = target: T2, Glutamate receptor ionotropic, NMDA 2B (Homo sapiens, UniProt Q13224); test: Displacement of [3H]-ifenprodil from GluN2B (unknown origin) expressed in mouse L(tk) cells measured after 120 mins by scintillation counting analysis
# T2 sequence (Q13224 whole entry): as the sequence (Q13224 whole entry, one chain of several) above
# [5] = target: T2, Glutamate receptor ionotropic, NMDA 2B; test: Inhibition of GluN2B (unknown origin)
SMILES,Ki [1] [nM],Ki [2] [nM],Ki [3] [nM],Ki [4] [nM],Ki [5] [nM]
c1ccc(CNC2CCc3ccsc3CC2)cc1 (stereo unspecified),50,79,,26,
OC1CC(NCc2ccccc2)CCc2sccc21 (mixture of isomers),606,737,,204,
COc1ccc2c(c1)CC[C@H](NCCCc1ccccc1)C[C@@H]2O (relative stereo),9.2,132,,,

# Continued by falling Ki [1], values first:
Ki [1] [nM],Ki [2] [nM],Ki [3] [nM],Ki [4] [nM],Ki [5] [nM],SMILES
1100,167,,48,48,COc1ccc2c(c1)CC[C@H](NCCCc1ccccc1)C[C@H]2O (relative stereo)
770,470,128,128,,Nc1ccc2c(c1)CCC(NCc1ccccc1)CC2 (stereo unspecified)
